In ChEMBL document CHEMBL2321795, “Solubility-driven optimization of (pyridin-3-yl) benzoxazinyl-oxazolidinones leading to a promising antibacterial agent” (J Med Chem, 2013):
In brackets after ≈: the same amount, converted by molar mass.

Key:
[1] = test system: Enterococcus faecalis; assay: Antibacterial activity against Enterococcus faecalis after 16 hrs by NCCLS agar dilution method; assay type: functional
How it was run: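 Agar dilution MIC per NCCLS, 6 E. faecalis strains. Stock was 320 μg/mL in 50% water/DMSO, serially 2-fold diluted in sterile water, then 10-fold into Mueller–Hinton agar to give 16–0.03125 μg/mL final. Inocula came from MH broth cultures grown 8 h at 35 °C, adjusted to 0.5 McFarland and spotted by multipoint inoculator. Plates were read after 16 h at 35 °C.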

[2] = Oral bioavailability in Sprague-Dawley rat at 15 mg/kg; assay type: ADME, organism-based; settings: in vivo
How it was run: (§1)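 Rats were dosed orally or by intravenous injection. For prodrugs, all parameters were based on the active parent antibacterial detected in plasma, and each prodrug dose was also given as an equivalent parent dose. Parameters were Cmax, Tmax, elimination T1/2, AUC from the concentration–time curve, clearance and oral bioavailability F.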

[3] = test system: Staphylococcus aureus; assay: Ratio of linezolid MIC to compound MIC for linezolid-resistant Staphylococcus aureus; assay type: functional
How it was run: (§2)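 Agar dilution per NCCLS, with linezolid tested alongside as control. Compounds were diluted 2-fold in sterile water, then 10-fold into Mueller–Hinton agar (final 16–0.03125 μg/mL). Strains (E. faecalis 3, E. faecium 3, S. aureus 3, S. epidermidis 1) were grown in MH broth at 35 °C for 8 h, adjusted to 0.5 McFarland, multipoint-inoculated, and incubated at 35 °C for 16 h. The ratio is linezolid MIC over compound MIC.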

[4] = test system: Enterococcus faecium; assay: Antibacterial activity against linezolid-resistant Enterococcus faecium after 16 hrs by NCCLS agar dilution method; assay type: functional
How it was run: (§3)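 Agar dilution MIC. Stocks were 320 μg/mL in 50% aqueous DMSO, 2-fold serially diluted in sterile water, then diluted 10-fold into Mueller–Hinton agar to give 16–0.03125 μg/mL final. Organisms were grown in MH broth at 35 °C for 8 h and adjusted to 0.5 McFarland. They were spotted onto drug-containing plates with a multipoint inoculator and incubated at 35 °C for 16 h. Linezolid was the positive control.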

[5] = AUC in Sprague-Dawley rat at 15 mg/kg, po by LC-MS analysis; assay type: ADME, organism-based; set-up: dose 15 mg/kg, route oral; settings: plasma
How it was run: (§4)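 Rats dosed orally or by intravenous injection. AUC is the area under the plasma concentration–time curve. For the prodrug entries, all PK values were based on the amount of the active parent antibacterial detected, not the administered prodrug.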

[6] = Clearance in Sprague-Dawley rat at 5 mg/kg, iv by LC-MS analysis; assay type: ADME, organism-based; set-up: dose 5 mg/kg, route intravenous; settings: in vivo
How it was run: (§5)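 Rats received the compound by intravenous injection, with oral dosing run in parallel. Clearance (CLz) is reported in L/h/kg. Elimination half-life (T1/2) is reported in h and was taken from the plasma concentration–time profile.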

[7] = test system: Staphylococcus epidermidis; assay: Antibacterial activity against methicillin-sensitive Staphylococcus epidermidis after 16 hrs by NCCLS agar dilution method; assay type: functional; how it was run: as §3
[8] = test system: Streptococcus pneumoniae; assay: Antibacterial activity against penicillin-resistant Streptococcus pneumoniae after 16 hrs by NCCLS agar dilution method; assay type: functional; how it was run: as §3
[9] = test system: Staphylococcus epidermidis; assay: Antibacterial activity against linezolid-resistant Staphylococcus epidermidis after 16 hrs by NCCLS agar dilution method; assay type: functional; how it was run: as §3
[10] = AUC in Sprague-Dawley rat at 5 mg/kg, iv by LC-MS analysis; assay type: ADME, organism-based; set-up: dose 5 mg/kg, route intravenous; settings: plasma; how it was run: as §4
[11] = test system: Staphylococcus epidermidis; assay: Antibacterial activity against methicillin-resistant Staphylococcus epidermidis after 16 hrs by NCCLS agar dilution method; assay type: functional; how it was run: as §3
[12] = test system: Staphylococcus aureus; assay: Antibacterial activity against methicillin-sensitive Staphylococcus aureus after 16 hrs by NCCLS agar dilution method; assay type: functional; how it was run: as §3
[13] = Elimination half life in Sprague-Dawley rat at 5 mg/kg, iv by LC-MS analysis; assay type: ADME, organism-based; set-up: dose 5 mg/kg, route intravenous; settings: in vivo, read-out: beta t1/2 (converted); how it was run: as §5
[14] = Cmax in Sprague-Dawley rat at 15 mg/kg, po by LC-MS analysis; assay type: ADME, organism-based; set-up: dose 15 mg/kg, route oral; settings: in vivo; how it was run: as §1
[15] = test system: Enterococcus faecalis; assay: Antibacterial activity against linezolid-resistant Enterococcus faecalis after 16 hrs by NCCLS agar dilution method; assay type: functional; how it was run: as §3
[16] = molecular target: Voltage-gated inwardly rectifying potassium channel KCNH2 (Homo sapiens, UniProt Q12809)
Sequence of Voltage-gated inwardly rectifying potassium channel KCNH2 (Q12809 whole entry): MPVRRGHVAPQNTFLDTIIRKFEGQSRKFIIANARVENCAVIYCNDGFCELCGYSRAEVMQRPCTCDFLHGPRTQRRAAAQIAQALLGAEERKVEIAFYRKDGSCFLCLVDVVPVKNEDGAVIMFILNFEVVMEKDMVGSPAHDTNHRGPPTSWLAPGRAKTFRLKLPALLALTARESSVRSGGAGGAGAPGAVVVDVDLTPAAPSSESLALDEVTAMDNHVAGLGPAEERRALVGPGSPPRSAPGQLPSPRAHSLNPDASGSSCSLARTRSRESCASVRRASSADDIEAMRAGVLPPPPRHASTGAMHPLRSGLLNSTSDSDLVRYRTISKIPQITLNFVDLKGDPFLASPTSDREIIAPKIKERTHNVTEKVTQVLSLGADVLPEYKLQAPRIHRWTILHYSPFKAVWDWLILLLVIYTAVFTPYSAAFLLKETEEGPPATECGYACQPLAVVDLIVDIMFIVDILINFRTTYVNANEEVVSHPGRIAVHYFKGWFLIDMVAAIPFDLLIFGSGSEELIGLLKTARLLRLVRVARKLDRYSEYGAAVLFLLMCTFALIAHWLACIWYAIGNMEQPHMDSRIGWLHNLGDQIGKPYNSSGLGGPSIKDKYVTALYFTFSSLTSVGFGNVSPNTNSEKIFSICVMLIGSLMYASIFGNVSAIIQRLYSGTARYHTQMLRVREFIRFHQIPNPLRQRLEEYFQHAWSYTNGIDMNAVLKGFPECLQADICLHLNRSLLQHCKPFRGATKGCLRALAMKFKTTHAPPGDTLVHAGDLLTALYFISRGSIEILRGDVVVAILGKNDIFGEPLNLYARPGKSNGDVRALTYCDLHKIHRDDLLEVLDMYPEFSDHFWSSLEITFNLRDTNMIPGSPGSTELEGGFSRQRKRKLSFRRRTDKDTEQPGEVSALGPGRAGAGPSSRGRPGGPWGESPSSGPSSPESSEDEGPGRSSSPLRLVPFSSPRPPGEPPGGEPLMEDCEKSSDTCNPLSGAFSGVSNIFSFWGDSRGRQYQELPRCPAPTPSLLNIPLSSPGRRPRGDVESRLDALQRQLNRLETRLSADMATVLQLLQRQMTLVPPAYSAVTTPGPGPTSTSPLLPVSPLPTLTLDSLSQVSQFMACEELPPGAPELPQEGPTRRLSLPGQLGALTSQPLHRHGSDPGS

[17] = test system: Staphylococcus aureus; assay: Antibacterial activity against Staphylococcus aureus ATCC 29213 after 16 hrs by NCCLS agar dilution method; assay type: functional; settings: ATCC 29213, 16 h; how it was run: as §3
[18] = test system: Enterococcus faecalis; assay: Ratio of linezolid MIC to compound MIC for linezolid-resistant Enterococcus faecalis; assay type: functional; how it was run: as §2
[19] = test system: Enterococcus faecium; assay: Ratio of linezolid MIC to compound MIC for linezolid-resistant Enterococcus faecium; assay type: functional; how it was run: as §2
[20] = test system: Staphylococcus epidermidis; assay: Ratio of linezolid MIC to compound MIC for linezolid-resistant Staphylococcus epidermidis; assay type: functional; how it was run: as §2
[21] = test system: Staphylococcus aureus; assay: Antibacterial activity against methicillin-resistant Staphylococcus aureus after 16 hrs by NCCLS agar dilution method; assay type: functional; how it was run: as §3
[22] = Elimination half life in Sprague-Dawley rat at 15 mg/kg, po by LC-MS analysis; assay type: ADME, organism-based; set-up: dose 15 mg/kg, route oral; settings: in vivo, read-out: beta t1/2 (converted); how it was run: as §1
[23] = test system: Staphylococcus aureus; assay: Antibacterial activity against linezolid-resistant Staphylococcus aureus after 16 hrs by NCCLS agar dilution method; assay type: functional; how it was run: as §3
[24] = Tmax in Sprague-Dawley rat at 15 mg/kg, po by LC-MS analysis; assay type: ADME, organism-based; set-up: dose 15 mg/kg, route oral; settings: in vivo; how it was run: as §1
[25] = Elimination half life in Sprague-Dawley rat at 5.6 mg/kg, iv by LC-MS analysis; assay type: ADME, organism-based; set-up: dose 5.6 mg/kg, route intravenous; settings: in vivo, read-out: beta t1/2 (converted); how it was run: as §1
[26] = Cmax in Sprague-Dawley rat at 10 mg/kg, po by LC-MS analysis; assay type: ADME, organism-based; set-up: dose 10 mg/kg, route oral; settings: in vivo; how it was run: as §1
[27] = Tmax in Sprague-Dawley rat at 10 mg/kg, po by LC-MS analysis; assay type: ADME, organism-based; set-up: dose 10 mg/kg, route oral; settings: in vivo; how it was run: as §1
[28] = Elimination half life in Sprague-Dawley rat at 10 mg/kg, po by LC-MS analysis; assay type: ADME, organism-based; set-up: dose 10 mg/kg, route oral; settings: in vivo, read-out: beta t1/2 (converted); how it was run: as §1
[29] = test system: Rattus norvegicus; assay: AUC in Sprague-Dawley rat at 10 mg/kg, po by LC-MS analysis; assay type: ADME, organism-based, Plasma; set-up: dose 10 mg/kg, route oral; settings: in vivo; how it was run: as §1
[30] = test system: Rattus norvegicus; assay: AUC in Sprague-Dawley rat at 5.6 mg/kg, iv by LC-MS analysis; assay type: ADME, organism-based, Plasma; set-up: dose 5.6 mg/kg, route intravenous; settings: in vivo; how it was run: as §1
[31] = test system: Rattus norvegicus; assay: Oral bioavailability in Sprague-Dawley rat at 10 mg/kg; assay type: ADME, organism-based; settings: in vivo; how it was run: as §1

With `CN1C[C@@H](c2ccc(-c3ccc4c(c3)OC[C@H]3[C@H](CO)OC(=O)N43)cn2)OC1=O` the MIC [1] was 1 µg/mL (≈ 2.52 µM), the bioavailability [2] was 44.8% and the Ratio [3] was 4. It also gave an MIC [4] of 2 µg/mL (≈ 5.03 µM), an AUC [5] of 2170 ng·h/mL and a clearance [6] of 53.7 mL/min/kg. For the same compound, the MIC [7] was 0.25 µg/mL (≈ 0.629 µM), the MIC [8] was 0.5 µg/mL (≈ 1.26 µM) and the MIC [9] was 2 µg/mL (≈ 5.03 µM). The AUC [10] was 1560 ng·h/mL, the MIC [11] was 0.25 µg/mL (≈ 0.629 µM) and the MIC [12] was 0.5 µg/mL (≈ 1.26 µM). The half-life [13] was 2.51 h, the Cmax [14] was 809 ng/mL and the MIC [15] was 2 µg/mL (≈ 5.03 µM). The IC50 [16] was greater than 40 µM, the MIC [17] was 0.5 µg/mL (≈ 1.26 µM) and the Ratio [18] was 4. It also gave a Ratio [19] of 4, a Ratio [20] of 4 and an MIC [21] of 0.5 µg/mL (≈ 1.26 µM). It also gave a half-life [22] of 1.93 h, an MIC [23] of 4 µg/mL (≈ 10.1 µM) and a Tmax [24] of 1 h.

Work on `O=C1OC(CO)CN1c1ccc(-c2ccc3c(c2)OC[C@H]2[C@H](CO)OC(=O)N32)cn1` (stereo partly drawn) yielded a half-life [25] of 1.08 h, an MIC [1] of 0.5 µg/mL (≈ 1.21 µM) and an MIC [4] of 4 µg/mL (≈ 9.68 µM). For the same compound, the Cmax [26] was 332 ng/mL, the MIC [7] was 0.25 µg/mL (≈ 0.605 µM) and the MIC [8] was 0.5 µg/mL (≈ 1.21 µM). The Tmax [27] was 0.38 h, the MIC [9] was 4 µg/mL (≈ 9.68 µM) and the MIC [11] was 0.5 µg/mL (≈ 1.21 µM). The MIC [12] was 0.5 µg/mL (≈ 1.21 µM), the half-life [28] was 2.25 h and the AUC [29] was 1491 ng·h/mL. The MIC [15] was 4 µg/mL (≈ 9.68 µM), the IC50 [16] was greater than 40 µM and the MIC [17] was 0.5 µg/mL (≈ 1.21 µM). For the same compound, the AUC [30] was 2800 ng·h/mL, the F [31] was 27.5% and the MIC [21] was 0.5 µg/mL (≈ 1.21 µM). For the same compound, the MIC [23] was 8 µg/mL (≈ 19.4 µM).
